A selection: hits, their analogues and other compounds. The true share with any hit is near 1.6%.
LEDGF integ inh: blockers of LEDGF/p75-dependent integrase strand transfer – biochemical, TR-FRET, high throughput, primary screen. TR-FRET IN-LEDGF/p75 DNA integration, Eu/Cy5. inhibition, % at 3.7 µM. 370,000 compounds, 0.64% hits;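 active = inhibition above the screen-wide mean plus 3 SD, cut at about 13% in these data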;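 also: signal is the Cy5 over europium emission ratio at 671 and 618 nm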
UHRF1 binding: UHRF1 methylated DNA binding inhibitors, primary screen, counter-screen for MBD2 inhibitor project, biochemical, TR-FRET, human UHRF1, single concentration; inhibition, % at 4.4 µM; UHRF1 binding to methylated oligo; 370,000 compounds, 0.75% hits; AID 687016, 2013; in the data active = inhibition above about 21%;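 also: UHRF1 SRA domain binding a hemimethylated CpG hairpin DNA probe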
TDP2 inh: human TDP2 enzyme inhibitors, primary screen, biochemical, epi absorbance, recombinant enzyme; T5PNP hydrolysis, p-nitrophenol absorbance 415 nm; inhibition, % at 12.8 µM; 370,000 compounds, 0.34% hits; AID 720702, 2013;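 active = inhibition above the mean of all tested compounds plus 3 SD, set per campaign, cut at about 25% in these data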
Target sequence (O95551 whole entry, looked up): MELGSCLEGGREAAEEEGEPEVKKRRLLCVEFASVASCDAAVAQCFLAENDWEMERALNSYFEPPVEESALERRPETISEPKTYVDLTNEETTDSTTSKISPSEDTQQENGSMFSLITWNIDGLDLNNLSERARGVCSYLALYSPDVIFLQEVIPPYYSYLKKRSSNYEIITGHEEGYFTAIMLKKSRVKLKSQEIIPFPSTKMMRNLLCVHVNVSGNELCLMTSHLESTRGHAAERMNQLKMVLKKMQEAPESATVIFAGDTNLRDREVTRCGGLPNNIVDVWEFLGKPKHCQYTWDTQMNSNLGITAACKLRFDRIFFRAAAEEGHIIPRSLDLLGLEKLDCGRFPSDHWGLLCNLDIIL
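Incubation: 2 h at 37 °C; Test system: recombinant human TDP2; Quantity: enzyme 120 nM; Read-out basis: percent inhibition; Medium: 50 mM Tris-HCl pH 7.5 with Mg2+, KCl, DTT, BSA; Repeats: single replicate; Compound: 12.8 µM single point, 1% DMSO; Signal: epi absorbance; Reagent: 5 mM T5PNP chromogenic substrate; Benchmarks: no-enzyme high, DMSO-plus-enzyme low.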
MBD2 DNA inh: inhibitors of MBD2 binding to methylated DNA, primary screen, biochemical, TR-FRET, DNA-binding domain, human; MBD2 binding to methylated oligonucleotide; inhibition, % at 4.4 µM; 370,000 compounds, 0.31% hits; Methyl-CpG-binding domain protein 2 (Homo sapiens), Q9UBB5; in the data active = inhibition above about 13%
UHRF1 DNA bind: UHRF1 methylated DNA binding inhibitors, counter-screen for MBD2 inhibitor project, biochemical, TR-FRET, human UHRF1. shares compounds with MBD2 DNA inh. UHRF1 binding to methylated oligonucleotide. inhibition, % at 4.4 µM. 1,000 compounds, 25% hits; in the data active = inhibition above about 21%;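 also: UHRF1 SRA domain binding a labeled hemimethylated CpG hairpin DNA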
MBD2 DBD conf: inhibitors of MBD2 binding to methylated DNA, confirmation, biochemical, TR-FRET, DNA-binding domain, human; shares compounds with MBD2 DNA inh; TR-FRET MBD2-DBD binding to methylated oligonucleotide; inhibition, % at 4.4 µM; 1,000 compounds, 26% hits
TDP2 inh conf: human TDP2 enzyme inhibitors, retest, confirmation, biochemical, epi absorbance, recombinant enzyme; absorbance read-out; 1,100 compounds, 22% hits; inhibition, % at 12.8 µM; shares compounds with TDP2 inh; in the data active = inhibition above about 25%
IN multimer up: HIV-1 IN multimer formation enhancers, counter-screen for LEDGF/p75 integration inhibitor project, biochemical, TR-FRET; 2,000 compounds, 17% hits; shares compounds with LEDGF integ inh; activation, % at 7.7 µM; TR-FRET HIV-1 integrase multimerization; in the data active = activation above about 8.9%
TR-FRET interf: TR-FRET optical interference artefacts, confirmation, artefact control for LEDGF/p75-dependent integration inhibitor project, biochemical, HIV-1 IN multimerization | shares compounds with LEDGF integ inh | TR-FRET optical interference counterscreen | inhibition, % at 7.7 µM | 2,000 tested, under 10 active | AID 1053135, 2014;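 active = inhibition above the mean over all tested compounds plus 3 SD, which no compound reached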
IN-LEDGF confirm: inhibitors of HIV-1 IN-LEDGF/p75 DNA integration, confirmation, biochemical, TR-FRET. shares compounds with LEDGF integ inh. TR-FRET LEDGF/p75-dependent HIV-1 integration. inhibition, % at 3.7 µM. 2,000 compounds, 36% hits. AID 1053136, 2014
A number is an active result; – = inactive; · = no result given. Rule as the data show it, unless noted: active = inhibition above about 14%; inactive = the rest.

SMILES	LEDGF integ inh	UHRF1 binding	TDP2 inh	MBD2 DNA inh	UHRF1 DNA bind	MBD2 DBD conf	IN multimer up	TR-FRET interf	IN-LEDGF confirm	others
COc1ccc(OC)c(N2C(=O)[C@@H]3C(c4ccccc4Cl)=NO[C@@H]3C2=O)c1	23	67	–	26	38	18	–	–	26
C=CCN1C(=O)[C@@H](CC(=O)N2CCOCC2)[C@]2(C(=O)OCC)CCCCC/C=C/12	–	–	–	–	·	·	·	·	·
CCc1cc(=O)oc2cc(C)c(CN3CCCC3)c(O)c12	35	32	–	15	–	–	–	–	40
N#Cc1c(SCC(=O)Nc2nncs2)sc2c(O)cc(=O)[nH]c12	20	48	–	18	43	23	29	–	26
COc1cccc(C(c2c(C)[nH]n(-c3ccccc3)c2=O)c2c(C)[nH]n(-c3ccccc3)c2=O)c1OC	21	–	89	17	–	–	–	–	–	TDP2 inh conf=32
Oc1ccc(/C=C/c2cc(O)cc(O)c2)cc1	–	–	–	–	·	·	·	·	·
CCN(CC)c1ccc(C=NNC(=O)Cc2cc(=O)[nH][nH]2)c(O)c1	–	–	–	–	·	·	·	·	·
C[C@H]1[C@@H](OC(=O)N2CCN(c3ccccc3)CC2)CC[C@@]23CCCN2C(=O)CCC[C@@H]13	–	–	–	–	·	·	·	·	·
CCN(CC)c1ccc(C=Nc2ccc(C)cc2)c(O)c1	–	–	–	–	·	·	·	·	·
COc1cccc(C(c2c(C)[nH]n(-c3ccccc3)c2=O)c2c(C)[nH]n(-c3ccccc3)c2=O)c1O	23	21	80	21	–	–	–	–	–	TDP2 inh conf=–
Cc1[nH]n(-c2ccccc2)c(=O)c1C(c1ccc(O)c([N+](=O)[O-])c1)c1c(C)[nH]n(-c2ccccc2)c1=O	38	–	89	15	–	–	–	–	–	TDP2 inh conf=–
O=C(O)c1cccc(-n2cccc2/C=C\[N+](=O)[O-])c1	32	58	–	17	26	–	–	–	–
CCOc1cc(N2CCOCC2)c(OCC)cc1NC(C)C(=O)N1CCN(CC)CC1 (configuration not stated)	63	91	45	51	–	–	–	–	–
CCOc1cc(N2CCOCC2)c(OCC)cc1NC(=O)C(C)C	–	–	–	–	·	·	·	·	·
Brc1ccc(Cn2nnc(-c3ccc(N4CCOCC4)cc3)n2)cc1	–	–	–	–	·	·	·	·	·
O=c1c2c(n3nnnc3n1Cc1ccc(Cl)cc1)-c1ccccc1CC21CCCC1	–	–	–	–	·	·	·	·	·
